The values that follow come from publication PMC5515376 (Nature, 2016).

The subject of data set [1] is P. falciparum (NF54) liver stage. In words: In vitro P. falciparum liver-stage assay. It is filed as cell-based, Plasmodium falciparum.
Data set [2] in a line: Solubility assay in PBS. It is filed as physicochemical. The settings on record: PBS pH 7.4 with 1% DMSO. Summed up:
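Compound was prepared at 100 µM in triplicate, both in 100% DMSO and in PBS pH 7.4 with 1% DMSO. Samples were shaken at 750 r.p.m. for 18 h at room temperature. Analysis was by UPLC–MS with single-ion detection. PBS response was fitted to a two-point calibration built from the DMSO samples.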

Data set [3] deals with P. berghei (ANKA GFP-luc) blood-stage parasites. Nature of the data set: In vivo P. berghei blood-stage assay. Also on record: species or system Plasmodium berghei. The conditions noted are these: CD-1 mice.

For the compound `COc1ccc(NC(=O)N2CCCCN3[C@H](CN(C)C)[C@H](c4ccc(C#Cc5ccccc5)cc4)[C@@H]3C2)cc1` [BRD7929], the concentration for a half-maximal effect (EC50) – broadly, the concentration that produces a half-maximal response – in data set [1] is 340 nM. This compound also returned a PBS solubility in data set [2] of 15 µM. The “Cure of the infected animals” value in data set [3] (single 25 mg kg^−1 oral dose) was 100%. For the same compound, the “Parasite status up to 30-day end-point (bioluminescent imaging)” value in data set [3] (single oral 25 mg kg^−1 or 50 mg kg^−1 dose) is on record as “parasite-free”. Besides, in data set [3] (single oral dose of 12.5 mg kg^−1, n = 4), the “Animals showing recrudescence at 6 days after treatment” value was “One in four animals”. The “Lowest single oral dose achieving sterile cure” value in data set [3] (P. berghei) was 25 mg/kg.
